Results taken from ChEMBL document CHEMBL1649384, “Synthesis and antiproliferative activity of novel symmetrical alkylthio- and alkylseleno-imidocarbamates” (Eur J Med Chem, 2011).

Assays:
MCF7 [1] = assay: Induction of apoptosis in human MCF7 cells assessed as accumulation at G2/M phase at 15 uM after 48 hrs by DNA flow cytometric assay; format: functional
Outline: (§1)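 Exponentially growing MCF-7 cells were given compound or vehicle, with camptothecin as positive control. Cells were fixed in 1% paraformaldehyde in PBS pH 7.4 on ice for 1 h, then in 70% ethanol at −20 °C for 30 min. They were stained with PI/RNase for 30 min at RT in the dark. DNA content was measured by flow cytometry as % of total cells. Mean ± SEM of three independent experiments, duplicate wells.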

MCF7 [2] = assay: Induction of apoptosis in human MCF7 cells assessed as accumulation at subG1 phase at 15 uM after 48 hrs by DNA flow cytometric assay; format: functional; outline: as §1
MCF7 [3] = assay: Induction of apoptosis in human MCF7 cells assessed as accumulation at S phase at 15 uM after 24 hrs by DNA flow cytometric assay; format: functional; outline: as §1
MCF7 [4] = assay: Induction of apoptosis in human MCF7 cells assessed as accumulation at G0/G1 phase at 15 uM after 24 hrs by DNA flow cytometric assay; format: functional; outline: as §1
MCF7 [5] = assay: Induction of apoptosis in human MCF7 cells assessed as accumulation at G0/G1 phase at 15 uM after 48 hrs by DNA flow cytometric assay; format: functional; outline: as §1
HT-29 [6] = assay: Cytotoxicity against human HT-29 cells after 72 hrs by MTT assay; format: functional; conditions: HT-29, 72 h; for CC50: read-out: LC50 (the source's name)
Outline: (§2)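 Cells seeded per well: Hep-G2 1×10⁴, HT-29 4×10³, K-562 4×10³, MCF-7 1.2×10⁴, MCF-10A 7×10³, PC-3 2×10³. MCF-10A were grown in supplemented MEBM at 37 °C, 5% CO₂. Five concentrations were tested between 0.01 and 100, with 72 h exposure. Formazan was read by A590. GI₅₀ was taken relative to untreated controls, from at least three independent experiments.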

K562 = assay: Cytotoxicity against human K562 cells after 72 hrs by MTT assay; format: functional; conditions: K562, 72 h; for CC50: read-out: LC50 (the source's name); outline: as §2
MCF7 [7] = assay: Induction of apoptosis in human MCF7 cells assessed as apoptotic cells at 15 uM after 24 hrs by TUNEL assay; format: functional
Outline: (§3)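 TUNEL (Apo-Direct) on MCF-7 cells treated with compound or vehicle, with camptothecin as positive control. Cells were fixed in paraformaldehyde and then ethanol, labelled with FITC-dUTP for 1 h at 37 °C, counterstained with PI/RNase, and analysed by flow cytometry. Read-out is % apoptotic cells, mean ± SEM of three independent experiments in duplicate wells.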

MCF7 [8] = assay: Induction of apoptosis in human MCF7 cells assessed as accumulation at subG1 phase at 15 uM after 24 hrs by DNA flow cytometric assay; format: functional; outline: as §1
PC-3 [9] = assay: Cytotoxicity against human PC3 cells after 72 hrs by MTT assay; format: functional; conditions: PC-3, 72 h; for CC50: read-out: LC50 (the source's name); outline: as §2
MCF7 [10] = assay: Cytotoxicity against human MCF7 cells after 72 hrs by MTT assay; format: functional; conditions: MCF7, 72 h; outline: as §2
MCF7 [11] = assay: Induction of apoptosis in human MCF7 cells assessed as apoptotic cells at 15 uM after 48 hrs by TUNEL assay; format: functional; outline: as §3
MCF7 [12] = assay: Induction of apoptosis in human MCF7 cells assessed as accumulation at G2/M phase at 15 uM after 24 hrs by DNA flow cytometric assay; format: functional; outline: as §1
MCF7 [13] = assay: Induction of apoptosis in human MCF7 cells assessed as accumulation at S phase at 15 uM after 48 hrs by DNA flow cytometric assay; format: functional; outline: as §1
HT-29 [14] = assay: Cytotoxicity against human HT-29 cells after 72 hrs by CV method; format: functional; conditions: HT-29, 72 h
Outline: (§4)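 Crystal violet check of the MTT data: eight concentrations between 0.01 and 100, with 72 h exposure. Cells were fixed in 4% formaldehyde for at least 20 min, then stained with 0.1% crystal violet for 30 min. GI₅₀ is the concentration halving growth relative to untreated controls.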

[15] = Cytotoxicity against human MCF10A cells after 72 hrs by MTT assay; format: cell-based, MCF-10A; conditions: for GI50 at 72 h: MCF10A cells; for LC50 / TGI: mcf-10a, 72 h; outline: as §2
HepG2 = assay: Cytotoxicity against human HepG2 cells after 72 hrs by MTT assay; format: functional; conditions: HepG2, 72 h; for CC50: read-out: LC50 (the source's name); outline: as §2
PC-3 [16] = assay: Cytotoxicity against human PC3 cells after 72 hrs by CV method; format: functional; conditions: PC-3, 72 h; outline: as §4

SMILES | Activity (MCF7 [1]) | Activity (MCF7 [2]) | Activity (MCF7 [3]) | Activity (MCF7 [4]) | Activity (MCF7 [5]) | GI50 (HT-29 [6]) | TGI (HT-29 [6]) | CC50 (HT-29 [6]) | GI50 (K562) | TGI (K562) | CC50 (K562) | Activity (MCF7 [8]) | GI50 (PC-3 [9]) | TGI (PC-3 [9]) | CC50 (PC-3 [9]) | GI50 (MCF7 [10]) | TGI (MCF7 [10]) | Activity (MCF7 [11]) | Activity (MCF7 [12]) | Activity (MCF7 [13]) | also measured
CC[C@@]1(O)C(=O)OCc2c1cc1n(c2=O)Cc2cc3ccccc3nc2-1 [CAMPTOTHECIN] | 15.15% | 25.73% | 10.4% | 65.62% | 41.61% | 0.05 µM | 31.6 µM | 31.6 µM | 0.06 µM | 50.1 µM | > 100 µM | 10.92% | 0.06 µM | > 100 µM | > 100 µM | 0.01 µM | 0.16 µM | 71.45% | 11.51% | 16.91% | Activity (MCF7 [7]): 21.25%
C[Se]/C(=N\C(=O)c1cccs1)NC(=O)c1cccs1 | 22.74% | 14.14% | 18.3% | 45.32% | 35.25% | 0.00034 µM | > 100 µM | > 100 µM | 6.07 µM | > 100 µM | > 100 µM | 9.31% | 1.34 µM | 63 µM | > 100 µM | 0.0034 µM | 5.64 µM | 71.08% | 23.85% | 25.21% | GI50 (HT-29 [14]): 9 µM; GI50 at 72 h [15]: 9.26 µM; LC50 [15]: 73.51 µM; TGI [15]: 41.14 µM; Activity (MCF7 [7]): 29.35%; LC50 (MCF7 [10]): > 100 µM; GI50 (HepG2): 0.63 µM; TGI (HepG2): 1.5 µM; CC50 (HepG2): 12.5 µM; GI50 (PC-3 [16]): 0.63 µM
C[Se]/C(=N\C(=O)c1cnc2ccccc2c1)NC(=O)c1cnc2ccccc2c1 | 19.97% | 11.34% | 8.1% | 73.06% | 32.87% | 0.2 µM | > 100 µM | > 100 µM | 3.8 µM | 29.9 µM | 74.8 µM | 10.29% | 2.33 µM | 43.6 µM | > 100 µM | 0.66 µM | 8.03 µM | 27.19% | 7.21% | 32.68% | GI50 (HT-29 [14]): 0.46 µM; GI50 at 72 h [15]: 20.3 µM; LC50 [15]: 83.86 µM; TGI [15]: 52.1 µM; LC50 (MCF7 [10]): 60.7 µM; GI50 (HepG2): 4.16 µM; TGI (HepG2): 23.7 µM; CC50 (HepG2): 87.8 µM; GI50 (PC-3 [16]): 1.42 µM
